Data from ChEMBL document CHEMBL1131179, “Structural optimization affording 2-(R)-(1-(R)-3, 5-bis(trifluoromethyl)phenylethoxy)-3-(S)-(4-fluoro)phenyl-4- (3-oxo-1,2,4-triazol-5-yl)methylmorpholine, a potent, orally active, long-acting morpholine acetal human NK-1 receptor antagonist” (J Med Chem, 1998).

Experiments:
Substance-P receptor = Substance-P receptor (Homo sapiens, UniProt P25103); assay: Displacement of [125I]-labeled SP from the human Tachykinin receptor 1 expressed in CHO cells; format: cell-based
Gerbillinae [1] = assay: Inhibition of GR 73632-induced foot tapping in gerbils upon intravenous administration of compound after 24 hr; format: functional; conditions: read-out: ID50 (the source's name)
Method in brief: (§1)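 Male or female Mongolian gerbils (35–70 g) under isoflurane/oxygen anaesthesia. Test compound or vehicle is given iv into the jugular vein at 5 mL/kg. At 0, 4 or 24 h, GR 73,632 (3 pmol) is infused icv via a needle 4.5 mm below bregma. Hind foot tapping is timed for 5 min after recovery. 3–9 animals per dose. ID50 by nonlinear least-squares regression of mean data.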

Gerbillinae [2] = assay: Inhibition of GR 73632-induced foot tapping in gerbils upon intravenous administration of compound; format: functional; conditions: read-out: ID50 (the source's name); method in brief: as §1
Gerbillinae [3] = assay: Inhibition of GR 73632-induced foot tapping in gerbils upon intravenous administration of compound after 4 hr; format: functional; conditions: read-out: ID50 (the source's name); method in brief: as §1
Cavia porcellus [4] = assay: Inhibition of resiniferatoxin-induced systemic vascular leakage in guinea pig (SYVAL) upon oral administration at 1 hr; format: functional; conditions: read-out: ID50 (the source's name)
Method in brief: (§2)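 Guinea pigs dosed orally 1 or 24 h before iv resiniferatoxin challenge (400 µL/kg over 30 s, penile vein), given 10 min after Evans Blue. Killed 10 min post-challenge. Bladder, trachea and esophagus dried (24 h, 65 °C) and extracted with plasma in formamide (65 °C, 24 h). Extravasation read at OD620-650 against plasma, as mg plasma/g dry tissue. n = 4-12 per point; ID50 by nonlinear least-squares regression of mean data.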

Cavia porcellus [5] = assay: Inhibition of resiniferatoxin-induced systemic vascular leakage in guinea pig (SYVAL) upon oral administration at 24 hr r; format: functional; method in brief: as §2
Mustela putorius furo [6] = assay: compound was tested for antiemetic action in ferret at 0.3 mg/kg after intravenous administration followed by emetogen (cisplatin) challenge at 10 mg/kg, iv after 3 min; format: functional
Method in brief: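 Male ferrets (1.0–2.0 kg) under halothane receive 0.3 mg/kg iv in PEG 300 vehicle, then cisplatin 10 mg/kg iv 3 min later. Retches and vomits are counted over 240 min and compared with vehicle controls. 4–7 animals per group.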

Mustela putorius furo [7] = assay: compound was tested for antiemetic action in ferret at 3 mg/kg after peroral administration followed by emetogen (cisplatin) challenge at 10 mg/kg, iv after 60 min
Mustela putorius furo [8] = assay: as above; remark: listed apart in the source
Mustela putorius furo [9] = assay: compound was tested for antiemetic action in ferret at 3 mg/kg after peroral administration followed by emetogen (morphine) challenge at 0.5 mg/kg, sc; format: functional
Method in brief: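 Male ferrets (1.0–2.0 kg) receive 3.0 mg/kg po in 0.5% Methocel or vehicle. 60 min later they get a sc emetogen: apomorphine or morphine 0.5 mg/kg. Retches and vomits are counted for 30 min versus vehicle controls. 4–7 animals per group.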

Mustela putorius furo [10] = assay: compound was tested for antiemetic action in ferret at 3 mg/kg after peroral administration followed by emetogen (apomorphine) challenge at 0.25 mg/kg, sc; format: functional
Mustela putorius furo [11] = assay: compound was tested for antiemetic action in ferret at 3 mg/kg after peroral administration followed by emetogen (cisplatin) challenge at 10 mg/kg, iv after 60 min; remark: listed apart in the source
Mustela putorius furo [12] = assay: as above; remark: listed apart in the source

Sequence of Substance-P receptor (P25103 whole entry): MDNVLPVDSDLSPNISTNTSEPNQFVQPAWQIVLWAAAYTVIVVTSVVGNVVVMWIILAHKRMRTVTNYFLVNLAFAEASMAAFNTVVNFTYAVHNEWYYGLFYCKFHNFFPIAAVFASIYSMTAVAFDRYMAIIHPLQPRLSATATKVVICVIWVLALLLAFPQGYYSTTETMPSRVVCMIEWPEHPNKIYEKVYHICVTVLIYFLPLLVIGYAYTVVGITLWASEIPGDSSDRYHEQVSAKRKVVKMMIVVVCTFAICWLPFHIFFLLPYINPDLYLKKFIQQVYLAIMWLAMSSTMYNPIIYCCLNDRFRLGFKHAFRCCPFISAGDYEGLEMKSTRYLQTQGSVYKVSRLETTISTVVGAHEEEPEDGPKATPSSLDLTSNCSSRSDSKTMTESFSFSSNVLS

Compound: C[C@@H](O[C@H]1OCCN(Cc2n[nH]c(O)n2)[C@H]1c1ccccc1)c1cc(F)cc(C(F)(F)F)c1
- IC50 (Substance-P receptor): 100 pM

Compound: O=c1[nH]nc(CN2CCO[C@H](OCc3cc(C(F)(F)F)cc(C(F)(F)F)c3)[C@@H]2c2ccc(F)cc2)[nH]1
- ED50 (Gerbillinae [1]): 1.24 mg/kg
- ED50 (Gerbillinae [2]): 0.3 mg/kg
- ED50 (Gerbillinae [3]): 0.07 mg/kg
- ED50 (Cavia porcellus [4]): 0.008 mg/kg
- IC50 (Substance-P receptor): 70 pM
- ID90 (Cavia porcellus [5]): 2.3 mg/kg

Compound: C[C@@H](O[C@H]1OCCN(Cc2n[nH]c(=O)[nH]2)[C@H]1c1ccccc1)c1cc(C(F)(F)F)cc(C(F)(F)F)c1
- IC50 (Substance-P receptor): 880 pM

Compound: C[C@H](O[C@H]1OCCN(Cc2n[nH]c(O)n2)[C@H]1c1ccccc1)c1cc(C(F)(F)F)cc(C(F)(F)F)c1
- ED50 (Gerbillinae [1]): 1.11 mg/kg
- ED50 (Gerbillinae [2]): 0.16 mg/kg
- ED50 (Gerbillinae [3]): 0.04 mg/kg
- ED50 (Cavia porcellus [4]): 0.01 mg/kg
- IC50 (Substance-P receptor): 90 pM
- ID90 (Cavia porcellus [5]): 2.3 mg/kg

Compound: C[C@@H](O[C@H]1OCCN(Cc2n[nH]c(O)n2)[C@H]1c1ccccc1)c1cccc(C(F)(F)F)c1
- IC50 (Substance-P receptor): 270 pM

Compound: O=c1[nH]nc(CN2CCO[C@H](OCc3cc(C(F)(F)F)cc(C(F)(F)F)c3)[C@@H]2c2ccccc2)[nH]1
- ED50 (Gerbillinae [1]): 2.88 mg/kg
- ED50 (Gerbillinae [2]): 0.85 mg/kg
- ED50 (Cavia porcellus [4]): 0.006 mg/kg
- ID90 (Cavia porcellus [5]): 5.4 mg/kg

Compound: COc1ccc(-n2nnnc2C(F)(F)F)cc1CNC1CCCNC1c1ccccc1 (racemic)
- ED50 (Gerbillinae [1]): > 10 mg/kg
- ED50 (Gerbillinae [2]): 0.04 mg/kg
- ED50 (Gerbillinae [3]): 0.02 mg/kg

Compound: COc1ccc(OC(F)(F)F)cc1CN[C@H]1CCCN[C@H]1c1ccccc1 (racemic)
- ED50 (Gerbillinae [1]): 5.37 mg/kg
- ED50 (Gerbillinae [2]): 0.03 mg/kg
- ED50 (Gerbillinae [3]): 0.24 mg/kg
- ED50 (Cavia porcellus [4]): 0.01 mg/kg
- ID90 (Cavia porcellus [5]): >10 mg/kg

Compound: C[C@@H](O[C@H]1OCCN(Cc2n[nH]c(=O)[nH]2)[C@H]1c1ccc(F)cc1)c1cc(C(F)(F)F)cc(C(F)(F)F)c1 [APREPITANT]
- Control retches (Mustela putorius furo [6]): 100
- Control vomits (Mustela putorius furo [6]): 12.7
- Retches (Mustela putorius furo [6]): 5.3
- Vomits (Mustela putorius furo [6]): 1
- Control vomits (Mustela putorius furo [7]): 22.3
- ED50 (Gerbillinae [1]): 0.33 mg/kg
- Control retches (Mustela putorius furo [8]): 154.8
- ED50 (Gerbillinae [2]): 0.36 mg/kg
- Control retches (Mustela putorius furo [9]): 44.7
- Control vomits (Mustela putorius furo [9]): 5.5
- Retches (Mustela putorius furo [9]): 6
- Vomits (Mustela putorius furo [9]): 0.5
- Control retches (Mustela putorius furo [10]): 28.3
- Control vomits (Mustela putorius furo [10]): 3.3
- Retches (Mustela putorius furo [10]): 4.1
- Vomits (Mustela putorius furo [10]): 0.7
- ED50 (Gerbillinae [3]): 0.04 mg/kg
- ED50 (Cavia porcellus [4]): 0.008 mg/kg
- Retches (Mustela putorius furo [11]): 2.8
- ID90 (Cavia porcellus [5]): 1.8 mg/kg
- Vomits (Mustela putorius furo [12]): 0.5

Compound: COc1ccc(-n2nnnc2C(F)(F)F)cc1CN[C@H]1CCCN[C@H]1c1ccccc1 [VOFOPITANT]
- ED50 (Cavia porcellus [4]): 0.007 mg/kg
- IC50 (Substance-P receptor): 80 pM
- ID90 (Cavia porcellus [5]): >10 mg/kg
